Measurements collected from several papers.
Lines come from different studies, so protocols differ.
Organism: Acinetobacter baumannii
Effect on: microbial growth

| Structure (SMILES) | assay | test system | conditions | MIC |
| --- | --- | --- | --- | --- |
| O=C(O)c1ccc(-n2cc(/C=N/Nc3ccccc3F)c(-c3ccc4ccccc4c3)n2)cc1 | – | ATCCBAA1605 | – | 25 µg/mL |
| O=[N+]([O-])c1ccc(O)c2ncccc12 | – | 19606 | – | 1.56 µM |
| O=C(O)c1ccc(-n2cc(/C=N/Nc3cccc(Br)c3)c(-c3cccc(F)c3)n2)cc1 | – | ATCCBAA1605 | – | 12.5 µg/mL |
| N=C(N)c1ccc(OCCCCCOc2ccc(C(=N)N)cc2)cc1 | broth dilution | ATCC17978 | – | > 200 µg/mL |
| C/C(O)=C1\C(=O)C(CC(C)C)N(C(=O)CCCCCc2ccccc2)C1=O (stereo not shown) | – | ATCC19606 | – | > 200 µg/mL |
| CNc1nc(Cl)c2c(c1O)C(=O)C1=C(O)[C@]3(O)C(=O)C(C(N)=O)=C(O)[C@@H](N(C)C)[C@@H]3C[C@@H]1C2.Cl.Cl.Cl | broth dilution | ATCC19606 | – | 0.031 µg/mL |
| CN(C)[C@@H]1C(O)=C(C(N)=O)C(=O)[C@@]2(O)C(O)=C3C(=O)c4c(c(F)c5ccc(CNC6CC6)cc5c4O)C[C@H]3C[C@@H]12 | broth dilution | ATCC19606 | – | 1 µg/mL |
| O=C(CCCCCCCC[P+](c1ccccc1)(c1ccccc1)c1ccccc1)Nc1cc(O)c(O)c(O)c1.[Br-] | broth dilution | ATCC19606 | 18 h | > 32 µg/mL |
| C[C@H]1COc2c(N3CCN(C)CC3)c(F)cc3c(=O)c(C(=O)O)cn1c23 | broth dilution | – | – | 3.3 µM |
| CN(C)CC(C)(C)CNc1nc(F)c2c(c1O)C(=O)C1=C(O)[C@]3(O)C(=O)C(C(N)=O)=C(O)[C@@H](N(C)C)[C@@H]3C[C@@H]1C2.Cl | broth dilution | ATCC19606 | – | 4 µg/mL |
| NC1CCCCc2c1[nH]c1ccc(Br)cc21 (stereo not shown) | broth dilution | ATCC19606 | – | 16 µg/mL |
| CCCCCCC/C=C/C(=O)N1C(=O)/C(=C(\O)c2ccncc2)C(=O)C1CC(C)C (stereo not shown) | – | ATCC19606 | – | > 200 µg/mL |
| CC(NCCCNC(=O)c1ccc(Cl)s1)c1cc2cc(Br)ccc2[nH]1 (stereo not shown) | broth dilution | ATCC19606 | – | 32 µg/mL |
| CCCCCCC/C=C/C(=O)N1C(=O)/C(=C(\O)c2ccc(F)cc2)C(=O)C1CC(C)C (stereo not shown) | – | ATCC19606 | – | > 200 µg/mL |
| CC[C@H]1OC(=O)[C@H](C)[C@@H](O[C@H]2C[C@@](C)(OC)[C@@H](O)[C@H](C)O2)[C@H](C)[C@@H](O[C@@H]2O[C@H](C)C[C@H](N(C)C)[C@H]2O)[C@](C)(O)C[C@@H](C)C(=O)[C@H](C)[C@@H](O)[C@]1(C)O | – | ATCC19606 | – | 50 µg/mL |
| CC(C)(O/N=C(\C(=O)N[C@@H]1C(=O)N2C(C(=O)[O-])=C(C[N+]3(CCNC(=O)c4ccc(O)c(O)c4Cl)CCCC3)CS[C@H]12)c1csc(N)n1)C(=O)O | – | DSM30007 | – | 0.2 µM |
| N=C(N)c1ccc(OCc2cc(Br)cc(COc3ccc(C(=N)N)cc3)c2)cc1 | broth dilution | ATCC17978 | – | > 200 µg/mL |
| O=C(CCCCCCCCCC[P+](c1ccccc1)(c1ccccc1)c1ccccc1)Nc1ccc(O)c(O)c1.[Br-] | broth dilution | ATCC19606 | 18 h | > 32 µg/mL |
| CO[C@H]1/C=C/O[C@@]2(C)Oc3c(C)c(O)c4c(O)c(c(/C=N/N5CCN(C)CC5)c(O)c4c3C2=O)NC(=O)/C(C)=C\C=C\[C@H](C)[C@H](O)[C@@H](C)[C@@H](O)[C@@H](C)[C@H](OC(C)=O)[C@@H]1C | – | NCTC13301 | – | 4 µg/mL |
| CN(C)c1cc(NC(=O)CNC(C)(C)C)c(O)c2c1C[C@H]1C[C@H]3[C@H](N(C)C)C(O)=C(C(N)=O)C(=O)[C@@]3(O)C(O)=C1C2=O | – | ATCC19606 | – | 1.2 µg/mL |

| Structure (SMILES) | assay | test system | conditions | MIC |
| --- | --- | --- | --- | --- |
| CCCCCCC/C=C/C(=O)N1C(=O)/C(=C(/C)O)C(=O)C1CCC(=O)O (stereo not shown) | – | ATCC19606 | – | > 200 µg/mL |
| CC(C)Oc1c(NC(=O)c2ccc(NC(=O)[C@H](CC(N)=O)NC(=O)c3ccc(NC(=O)c4ccc(C#N)cn4)cc3)cc2)ccc(C(=O)Nc2ccc(C(=O)O)cc2)c1O | – | DSM30008 | – | 0.125 µg/mL |
| C[C@@H](O)[C@H]1C(=O)N2C(C(=O)O)=C(S[C@@H]3CN[C@H](C(=O)N(C)C)C3)[C@H](C)[C@H]12 | – | – | clinical isolate | 128 µg/mL |
| CN(C)c1ccc(O)c2c1C[C@H]1C[C@H]3[C@H](N(C)C)C(O)=C(C(N)=O)C(=O)[C@@]3(O)C(O)=C1C2=O | broth dilution | ATCC19606 | – | ≤ 0.125 µg/mL |
| CN(C)[C@@H]1C(O)=C(C(N)=O)C(=O)[C@@]2(O)C(O)=C3C(=O)c4c(cc5ccc(-c6cccnc6)cc5c4O)C[C@H]3C[C@@H]12 | broth dilution | ATCC19606 | – | 32 µg/mL |
| CNC(C)C1CCC(N)C(OC2C(N)CC(N)C(OC3OCC(C)(O)C(NC)C3O)C2O)O1 (stereo not shown) | – | – | – | 0.5 to 1 µg/mL |
| C[C@@H](O)[C@H]1C(=O)N2C(C(=O)O)=C(S[C@@H]3CN[C@H](C(=O)N(C)C)C3)[C@H](C)[C@H]12 | broth dilution | KCCM40203 | 16 h | 2 µM |
| CN(C)CCCNc1nc(Cl)c2c(c1O)C(=O)C1=C(O)[C@]3(O)C(=O)C(C(N)=O)=C(O)[C@@H](N(C)C)[C@@H]3C[C@@H]1C2.Cl | broth dilution | ATCC19606 | – | > 32 µg/mL |
| O=[N+]([O-])c1ccc(/C=N/Nc2nc(Nc3ccccc3)nc(N3CCOCC3)n2)o1 | – | – | – | > 120 µM |
| CN(C)[C@@H]1C(O)=C(C(N)=O)C(=O)[C@@]2(O)C(O)=C3C(=O)c4c(O)c(-c5ccccc5)nc(Cl)c4C[C@H]3C[C@@H]12.Cl | broth dilution | ATCC19606 | – | 16 µg/mL |
| N#Cc1ccc(N/N=C/c2cn(-c3ccc(C(=O)O)cc3)nc2-c2ccc(F)cc2)cc1 | – | ATCCBAA1605 | – | > 25 µg/mL |
| CCn1cc(C(=O)O)c(=O)c2cc(F)c(N3CCNCC3)cc21 | broth dilution | BAA747 | – | 16 µM |
| NC1CCCCc2c1[nH]c1cc(Cl)c(Cl)cc21 (stereo not shown) | broth dilution | ATCC19606 | – | 8 µg/mL |
| O=C(CCCCCCCC[P+](c1ccccc1)(c1ccccc1)c1ccccc1)Nc1ccc(O)c(O)c1.[Br-] | broth dilution | ATCC19606 | 18 h | > 32 µg/mL |
| CN(C)[C@@H]1C(O)=C(C(N)=O)C(=O)[C@@]2(O)C(O)=C3C(=O)c4c(cc5ccc(CN6CC(F)(F)C6)cc5c4O)C[C@H]3C[C@@H]12 | broth dilution | ATCC19606 | – | 32 µg/mL |
| CCCNc1nc(F)c2c(c1O)C(=O)C1=C(O)[C@]3(O)C(=O)C(C(N)=O)=C(O)[C@@H](N(C)C)[C@@H]3C[C@@H]1C2.Cl.Cl | broth dilution | ATCC19606 | – | 0.125 µg/mL |
| CCCCCCC/C=C/C(=O)N1C(=O)/C(=C(\O)c2ccccc2)C(=O)C1CC(C)C (stereo not shown) | – | ATCC19606 | – | > 200 µg/mL |
| N=C(N)c1ccc(OCc2ccccc2COc2ccc(C(=N)N)cc2)cc1 | broth dilution | ATCC17978 | – | > 200 µg/mL |
| CN(C)[C@@H]1C(O)=C(C(N)=O)C(=O)[C@@]2(O)C(O)=C3C(=O)c4c(cc5ccc(CN(C)S(C)(=O)=O)cc5c4O)C[C@H]3C[C@@H]12 | broth dilution | ATCC19606 | – | 32 µg/mL |
| CNC(C)C1CCC(N)C(OC2C(N)CC(N)C(OC3OCC(C)(O)C(NC)C3O)C2O)O1 (stereo not shown) | broth dilution | ATCC19606 | – | 0.5 µg/mL |
